The source made the active and inactive calls. The rule behind the calls is not given here.
Key:
[1] = biological target: Dual specificity tyrosine-phosphorylation-regulated kinase 1A (Homo sapiens) (UniProt Q13627); test: Inhibition of recombinant human N-terminal GST-tagged DYRK1A (1 to 502 residues) expressed in Escherichia coli assessed as remaining activity at 1 uM using KKISGRLSPIMTEQ as substrate incubated for 30 mins in presence of [gamma-33P]ATP by filter binding method relative to control
Summary of the method: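 Run robotically for 30 min at 21 °C under linear conditions. Compound at 1 or 10 µM. Percentage activity remaining versus control without compound, triplicate mean ± S.D.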

[2] = biological target: Insulin receptor-related protein (Homo sapiens) (UniProt P14616); test: Inhibition of recombinant human N-terminal His6-tagged IRR (944 to 1236 residues) expressed in baculovirus infected Sf21 cells assessed as remaining activity at 1 uM using MBP as substrate incubated for 30 mins in presence of [gamma-33P]ATP by filter binding method relative to control
Chain of Insulin receptor-related protein (Homo sapiens) (P14616 27-742 limits assumed): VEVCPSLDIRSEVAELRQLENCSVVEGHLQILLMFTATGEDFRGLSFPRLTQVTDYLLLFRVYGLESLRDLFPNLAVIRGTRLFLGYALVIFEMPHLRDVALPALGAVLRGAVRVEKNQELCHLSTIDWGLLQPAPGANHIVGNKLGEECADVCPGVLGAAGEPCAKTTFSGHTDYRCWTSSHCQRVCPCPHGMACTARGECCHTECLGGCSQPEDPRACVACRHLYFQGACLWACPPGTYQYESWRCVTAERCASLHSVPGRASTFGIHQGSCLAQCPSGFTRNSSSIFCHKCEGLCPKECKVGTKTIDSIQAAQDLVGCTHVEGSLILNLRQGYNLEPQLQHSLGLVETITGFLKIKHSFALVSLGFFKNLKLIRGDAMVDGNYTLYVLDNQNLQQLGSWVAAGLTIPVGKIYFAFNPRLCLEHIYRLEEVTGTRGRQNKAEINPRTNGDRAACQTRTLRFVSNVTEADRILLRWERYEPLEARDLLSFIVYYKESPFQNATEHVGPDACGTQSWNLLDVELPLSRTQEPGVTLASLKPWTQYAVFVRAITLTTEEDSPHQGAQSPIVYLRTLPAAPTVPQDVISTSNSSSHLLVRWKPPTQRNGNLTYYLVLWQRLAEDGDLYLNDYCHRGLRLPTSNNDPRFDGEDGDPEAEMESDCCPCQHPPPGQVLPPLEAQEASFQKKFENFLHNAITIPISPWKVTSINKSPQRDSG
Chain of Insulin receptor-related protein (Homo sapiens) (P14616 747-1297 limits assumed): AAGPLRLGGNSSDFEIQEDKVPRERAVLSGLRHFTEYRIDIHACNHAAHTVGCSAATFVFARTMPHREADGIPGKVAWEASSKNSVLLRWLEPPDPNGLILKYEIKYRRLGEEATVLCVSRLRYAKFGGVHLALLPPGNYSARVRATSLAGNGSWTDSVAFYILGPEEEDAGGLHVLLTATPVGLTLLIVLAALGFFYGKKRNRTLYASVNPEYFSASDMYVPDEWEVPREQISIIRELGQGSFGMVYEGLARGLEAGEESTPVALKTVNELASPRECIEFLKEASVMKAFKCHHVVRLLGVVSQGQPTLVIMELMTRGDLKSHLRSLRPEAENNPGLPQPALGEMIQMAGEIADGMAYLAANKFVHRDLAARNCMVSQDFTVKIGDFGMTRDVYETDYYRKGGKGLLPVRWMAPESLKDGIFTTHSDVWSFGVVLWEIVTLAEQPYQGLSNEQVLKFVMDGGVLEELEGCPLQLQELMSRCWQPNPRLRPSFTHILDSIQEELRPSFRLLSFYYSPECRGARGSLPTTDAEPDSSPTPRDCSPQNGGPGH

[3] = biological target: Mitogen-activated protein kinase 8 (Homo sapiens) (UniProt P45983); test: Inhibition of recombinant human His6-tagged JNK1alpha1 (1 to 384 residues) expressed in baculovirus infected Sf21 cells assessed as remaining activity at 1 uM using ATF2 as substrate incubated for 30 mins in presence of [gamma-33P]ATP by filter binding method relative to control
Chain of Mitogen-activated protein kinase 8 (Homo sapiens) (P45983 whole entry, the tested form may be a part): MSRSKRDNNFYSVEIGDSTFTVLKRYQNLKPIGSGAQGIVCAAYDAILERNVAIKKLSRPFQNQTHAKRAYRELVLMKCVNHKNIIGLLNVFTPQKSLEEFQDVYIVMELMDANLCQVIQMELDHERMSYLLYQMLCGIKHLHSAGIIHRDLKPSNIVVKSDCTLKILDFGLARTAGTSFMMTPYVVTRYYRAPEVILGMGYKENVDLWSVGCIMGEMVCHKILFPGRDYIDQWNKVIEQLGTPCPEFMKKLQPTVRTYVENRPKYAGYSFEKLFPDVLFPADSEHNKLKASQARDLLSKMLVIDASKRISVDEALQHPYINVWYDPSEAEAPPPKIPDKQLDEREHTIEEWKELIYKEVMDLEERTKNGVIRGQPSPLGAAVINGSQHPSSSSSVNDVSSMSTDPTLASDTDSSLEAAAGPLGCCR
Summary of the method: (§1)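 Robotic radiometric panel assay, 30 min at room temperature (21 °C), with 10 mM magnesium acetate. […] Compound at 1 or 10 µM. Residual activity expressed relative to compound-free control; triplicate average ± S.D.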

[4] = biological target: MAP kinase-interacting serine/threonine-protein kinase 1 (Homo sapiens) (UniProt Q9BUB5); test: Inhibition of recombinant human N-terminal GST-tagged C-terminal His6-tagged MNK1 (2 to 424 residues) expressed in Escherichia coli assessed as remaining activity at 1 uM using eIF4E as substrate incubated for 30 mins in presence of [gamma-33P]ATP by filter binding method relative to control
Chain of MAP kinase-interacting serine/threonine-protein kinase 1 (Homo sapiens) (Q9BUB5 whole entry, looked up, the tested form may be a part): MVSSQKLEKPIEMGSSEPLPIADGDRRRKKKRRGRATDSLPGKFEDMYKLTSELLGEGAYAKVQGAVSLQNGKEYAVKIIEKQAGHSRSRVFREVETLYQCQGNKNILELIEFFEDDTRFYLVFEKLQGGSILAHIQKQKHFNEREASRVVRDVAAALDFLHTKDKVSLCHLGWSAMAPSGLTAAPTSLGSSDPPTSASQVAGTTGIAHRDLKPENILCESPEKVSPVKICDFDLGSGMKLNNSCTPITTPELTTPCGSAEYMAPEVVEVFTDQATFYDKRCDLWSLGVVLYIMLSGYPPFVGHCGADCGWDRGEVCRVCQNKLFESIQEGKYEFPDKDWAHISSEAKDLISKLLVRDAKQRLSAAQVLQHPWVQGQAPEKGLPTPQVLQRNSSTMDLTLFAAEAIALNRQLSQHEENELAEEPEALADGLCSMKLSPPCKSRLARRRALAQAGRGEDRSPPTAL

[5] = biological target: Serine/threonine-protein kinase pim-2 (Homo sapiens) (UniProt Q9P1W9); test: Inhibition of recombinant human N-terminal GST-tagged PIM2 (2 to 334 residues) expressed in Escherichia coli assessed as remaining activity at 1 uM using RSRHSSYPAGT as substrate incubated for 30 mins in presence of [gamma-33P]ATP by filter binding method relative to control
Chain of Serine/threonine-protein kinase pim-2 (Homo sapiens) (Q9P1W9 whole entry, looked up, the tested form may be a part): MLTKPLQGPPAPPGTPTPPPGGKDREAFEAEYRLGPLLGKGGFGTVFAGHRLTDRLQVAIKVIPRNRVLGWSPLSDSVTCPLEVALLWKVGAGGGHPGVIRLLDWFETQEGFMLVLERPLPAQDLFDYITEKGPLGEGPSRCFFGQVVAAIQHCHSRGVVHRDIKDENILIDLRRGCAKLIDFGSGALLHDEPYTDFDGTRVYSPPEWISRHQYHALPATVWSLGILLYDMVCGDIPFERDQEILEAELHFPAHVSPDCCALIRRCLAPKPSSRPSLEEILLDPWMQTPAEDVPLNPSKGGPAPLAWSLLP
Summary of the method: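 Radiometric kinase panel run robotically at room temperature (21 °C) for 30 min, linear in time and enzyme. […] Activity is expressed as percent of control without compound, from triplicate determinations ± S.D.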

[6] = biological target: Serine/threonine-protein kinase pim-3 (Homo sapiens) (UniProt Q86V86); test: Inhibition of recombinant human N-terminal His6-tagged PIM3 (2 to 326 residues) expressed in baculovirus infected Sf21 cells assessed as remaining activity at 1 uM using RSRHSSYPAGT as substrate incubated for 30 mins in presence of [gamma-33P]ATP by filter binding method relative to control
[7] = biological target: Ribosomal protein S6 kinase alpha-1 (Homo sapiens) (UniProt Q15418); test: Inhibition of recombinant human N-terminal His6-tagged RSK1 (1 to 735 residues) expressed in baculovirus infected Sf21 cells assessed as remaining activity at 1 uM using KKLNRTLSVA as substrate incubated for 30 mins in presence of [gamma-33P]ATP by filter binding assay relative to control
Chain of Ribosomal protein S6 kinase alpha-1 (Homo sapiens) (Q15418 whole entry, the tested form may be a part): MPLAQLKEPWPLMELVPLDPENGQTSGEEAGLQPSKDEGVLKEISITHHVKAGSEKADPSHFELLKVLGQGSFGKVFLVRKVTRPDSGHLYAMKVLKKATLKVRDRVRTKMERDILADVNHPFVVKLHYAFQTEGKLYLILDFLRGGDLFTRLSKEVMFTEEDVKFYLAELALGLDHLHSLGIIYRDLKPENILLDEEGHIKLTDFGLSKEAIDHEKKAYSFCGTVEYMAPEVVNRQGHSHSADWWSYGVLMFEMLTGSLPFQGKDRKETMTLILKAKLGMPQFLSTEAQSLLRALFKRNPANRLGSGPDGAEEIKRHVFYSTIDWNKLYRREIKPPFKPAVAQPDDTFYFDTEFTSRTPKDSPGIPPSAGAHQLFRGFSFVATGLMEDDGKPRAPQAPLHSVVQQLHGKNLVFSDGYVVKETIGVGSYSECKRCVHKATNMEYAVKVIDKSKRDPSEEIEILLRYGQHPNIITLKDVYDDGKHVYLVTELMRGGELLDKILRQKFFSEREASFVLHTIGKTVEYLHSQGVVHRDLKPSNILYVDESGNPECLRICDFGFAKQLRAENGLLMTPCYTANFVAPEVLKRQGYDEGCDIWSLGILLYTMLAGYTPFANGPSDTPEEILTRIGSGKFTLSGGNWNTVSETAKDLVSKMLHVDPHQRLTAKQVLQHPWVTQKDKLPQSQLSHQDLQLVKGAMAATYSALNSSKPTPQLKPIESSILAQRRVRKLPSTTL

[8] = biological target: SRSF protein kinase 1 (Homo sapiens) (UniProt Q96SB4); test: Inhibition of recombinant human N-terminal GST-tagged SRPK1 (2 to 654 residues) expressed in Escherichia coli assessed as remaining activity at 1 uM using RSRSRSRSRSRSRSR as substrate incubated for 30 mins in presence of [gamma-33P]ATP by filter binding assay relative to control
Summary of the method: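 Incubation was 30 min at room temperature (21 °C) under conditions linear with time and enzyme amount. Activity is reported as percent of control lacking compound, triplicate mean ± S.D.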

[9] = biological target: MAP kinase-activated protein kinase 5 (Homo sapiens) (UniProt Q8IW41); test: Inhibition of recombinant human His6-tagged PRAK (1 to 471 residues) expressed in baculovirus infected Sf21 cells assessed as remaining activity at 10 uM using phosphorylase b peptide as substrate incubated for 30 mins in presence of [gamma-33P]ATP by filter binding method relative to control; summary of the method: as §1
Chain of MAP kinase-activated protein kinase 5 (Homo sapiens) (Q8IW41 whole entry, the tested form may be a part): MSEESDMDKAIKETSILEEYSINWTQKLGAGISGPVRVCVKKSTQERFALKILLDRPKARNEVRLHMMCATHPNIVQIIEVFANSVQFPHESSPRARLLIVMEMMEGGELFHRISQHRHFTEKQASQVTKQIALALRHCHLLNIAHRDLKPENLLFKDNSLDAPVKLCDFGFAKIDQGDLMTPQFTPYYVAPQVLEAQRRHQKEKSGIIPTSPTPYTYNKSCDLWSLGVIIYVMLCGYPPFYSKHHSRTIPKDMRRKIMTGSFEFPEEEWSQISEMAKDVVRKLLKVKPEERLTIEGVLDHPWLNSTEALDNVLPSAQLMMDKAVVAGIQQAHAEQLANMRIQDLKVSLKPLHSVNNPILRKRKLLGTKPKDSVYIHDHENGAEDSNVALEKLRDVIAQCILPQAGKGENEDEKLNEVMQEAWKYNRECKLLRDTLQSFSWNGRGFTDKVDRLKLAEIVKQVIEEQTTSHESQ

MEF = test: Inhibition of mTORC2 in serum starved Rictor knockout MEF cells assessed as reduction IGF1-stimulated AKT phosphorylation at Thr308 residue at 100 to 1000 nM incubated for 20 mins by immunoblot analysis; type: cell-based; settings: Mus musculus, dose 100-1000 nM
Summary of the method: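 Serum withdrawn 16 h. Inhibitor or vehicle given 30 min before stimulation with 50 ng/ml IGF-1 for 20 min. Lysed in Tris lysis buffer and immunoblotted for Akt Thr308 phosphorylation with ECL detection. Applies to HEK-293 and to wild-type, Rictor, Sin1 or mLST8 knockout MEFs. Three independent experiments.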

[10] = biological target: Serine/threonine-protein kinase mTOR (Mus musculus) (UniProt Q9JLN9); test: Inhibition of mTOR in MEF cells assessed as reduction in 4E-BP1 phosphorylation at T37/46 residues at 1 uM incubated for 30 mins by immunoblot analysis; type: cell-based
Summary of the method: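 Cells (MEFs, wild-type or knockout, or HeLa) kept in 10% serum, then exposed 30 min to inhibitor or vehicle at the stated level. Washed twice in ice-cold PBS and lysed in Tris lysis buffer with CHAPS, phosphatase and protease inhibitors. Lysates cleared at 18000 g and immunoblotted with phospho-specific antibodies and ECL detection. Blots are representative of three experiments.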

mTORC1 (Homo sapiens) [11] = biological target: T1, mTORC1 (Homo sapiens) (UniProt P42345+Q8N122+Q9BVC4); settings: HEK293, dose 30-1000 nM, time 30.0 min
mTORC1 (Homo sapiens) [12] = biological target: T1, mTORC1 (Homo sapiens); settings: HEK293, dose 100-300 nM, time 30.0 min
mTORC2 (Homo sapiens) = mTORC2 (Homo sapiens) (UniProt P42345+Q6R327+Q9BVC4+Q9BPZ7); settings: HEK293, dose 30-1000 nM, time 30.0 min
[13] = biological target: Phosphatidylinositol 3-kinase catalytic subunit type 3 (Homo sapiens) (UniProt Q8NEB9); test: Inhibition of VPS34 (unknown origin) assessed as remaining activity at 1 uM using phosphatidylinositol as substrate incubated for 60 mins in presence of ATP relative to control
[14] = biological target: Serine/threonine-protein kinase D1 (Homo sapiens) (UniProt Q15139); test: Inhibition of recombinant human N-terminal His6-tagged PKD1 (2 to 912 residues) expressed in baculovirus infected Sf21 cells assessed as remaining activity at 10 uM using KKLNRTLSVA as substrate incubated for 30 mins in presence of [gamma-33P]ATP by filter binding method relative to control
Chain of Serine/threonine-protein kinase D1 (Homo sapiens) (Q15139 whole entry, looked up, the tested form may be a part): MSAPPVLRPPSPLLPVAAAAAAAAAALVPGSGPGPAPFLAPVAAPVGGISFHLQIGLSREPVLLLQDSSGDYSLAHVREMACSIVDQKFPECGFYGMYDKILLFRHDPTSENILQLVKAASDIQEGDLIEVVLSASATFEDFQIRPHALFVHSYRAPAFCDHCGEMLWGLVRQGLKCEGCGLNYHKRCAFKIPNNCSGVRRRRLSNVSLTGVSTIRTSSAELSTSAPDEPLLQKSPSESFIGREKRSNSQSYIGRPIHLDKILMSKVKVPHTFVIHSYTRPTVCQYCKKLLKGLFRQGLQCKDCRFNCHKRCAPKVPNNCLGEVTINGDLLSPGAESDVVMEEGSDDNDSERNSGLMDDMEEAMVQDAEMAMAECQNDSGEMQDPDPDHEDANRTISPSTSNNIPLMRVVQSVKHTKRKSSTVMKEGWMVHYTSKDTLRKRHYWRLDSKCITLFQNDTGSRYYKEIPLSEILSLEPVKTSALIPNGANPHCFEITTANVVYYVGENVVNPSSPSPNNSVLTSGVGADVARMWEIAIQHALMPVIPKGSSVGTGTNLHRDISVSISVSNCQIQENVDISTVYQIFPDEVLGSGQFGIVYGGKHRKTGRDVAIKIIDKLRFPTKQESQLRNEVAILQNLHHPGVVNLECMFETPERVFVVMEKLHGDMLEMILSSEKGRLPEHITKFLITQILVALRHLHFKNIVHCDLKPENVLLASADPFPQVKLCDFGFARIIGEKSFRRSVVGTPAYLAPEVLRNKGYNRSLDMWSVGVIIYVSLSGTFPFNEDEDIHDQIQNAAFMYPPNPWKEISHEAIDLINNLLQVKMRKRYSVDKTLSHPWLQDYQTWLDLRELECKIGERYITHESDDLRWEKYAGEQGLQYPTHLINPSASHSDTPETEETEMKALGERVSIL

## COc1ccc(-c2ccc3c(N4CCOCC4)nc(N4C[C@@H](C)O[C@@H](C)C4)nc3n2)cc1CO [Ku-0063794]
[1]
  Activity: 94%
[2]
  Activity: 105%
[3]
  Activity: 80%
[4]
  Activity: 111%
[5]
  Activity: 86%
[6]
  Activity: 114%
[7]
  Activity: 100%
[8]
  Activity: 101%
[9]
  Activity: 87%
MEF
  inhibition: Active
[10]
  inhibition: Active
mTORC1 (Homo sapiens) [11]
  inhibition: Active
mTORC1 (Homo sapiens) [12]
  inhibition: 100%
mTORC2 (Homo sapiens)
  inhibition: Dose-Dependent Effect
[13]
  Activity: 101%
[14]
  Activity: 101%
